PP1 inh: PP1-alpha phosphatase inhibitors, primary screen, counter-screen for PP5 inhibitor project, biochemical, fluorescence, OMFP substrate, single point; Serine/threonine-protein phosphatase PP1-alpha catalytic subunit (Homo sapiens), P62136; inhibition, % at 6.7 µM; actives 0.9% (n = 320,000); purified PP1alpha; AID 2235, 2010;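 active = inhibition above the mean inhibition of all tested compounds plus 3 SD, computed separately for each screening campaign, cut at about 15% in these data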
RBBP9 inh: human RBBP9 inhibitors, primary screen, biochemical, fluorescence polarization, FP-Rh probe, HTS; inhibition, % at 7.94 µM; actives 0.2% (n = 220,000); AID 1515, 2009; Serine hydrolase RBBP9 (Homo sapiens), O75884; recombinant RBBP9;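 active = inhibition above the campaign mean of all tested compounds plus 3 SD, cut at about 14% in these data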;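 also: plate controls were DMSO wells with RBBP9 for no effect and wells lacking RBBP9 protein for full effect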
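Material: RBBP9 protein. Amount: RBBP9 at 2.5 µM in dispensed solution, before mixing. Schedule: 30 min then 45 min, 25 °C. Medium: Tris buffer pH 8.0, NaCl, Pluronic. Measured by: fluorescence polarization. Measure: percent inhibition from mP, scaled between DMSO and no-protein wells. Replication: one well per compound.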
p97 inhibitor: inhibitors of human p97 ATPase, primary screen, biochemical; Transitional endoplasmic reticulum ATPase (Homo sapiens), P55072; recombinant p97 ATPase, Kinase-Glo ATP luminescence, 3 h; inhibition, % at 8 µM; actives 0.42% (n = 220,000); in the data active = inhibition above about 15%;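 also: 0% = DMSO vehicle and 100% = wells lacking enzyme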
PKD1 inh: inhibitors of human PKD1 kinase, biochemical, fluorescence polarization. actives 0.056% (n = 200,000). inhibition, % (test concentration not listed). PKD1 kinase fluorescence polarization assay. AID 797, 2007; in the data active = inhibition above about 50%
Target sequence (Q15139 whole entry, looked up): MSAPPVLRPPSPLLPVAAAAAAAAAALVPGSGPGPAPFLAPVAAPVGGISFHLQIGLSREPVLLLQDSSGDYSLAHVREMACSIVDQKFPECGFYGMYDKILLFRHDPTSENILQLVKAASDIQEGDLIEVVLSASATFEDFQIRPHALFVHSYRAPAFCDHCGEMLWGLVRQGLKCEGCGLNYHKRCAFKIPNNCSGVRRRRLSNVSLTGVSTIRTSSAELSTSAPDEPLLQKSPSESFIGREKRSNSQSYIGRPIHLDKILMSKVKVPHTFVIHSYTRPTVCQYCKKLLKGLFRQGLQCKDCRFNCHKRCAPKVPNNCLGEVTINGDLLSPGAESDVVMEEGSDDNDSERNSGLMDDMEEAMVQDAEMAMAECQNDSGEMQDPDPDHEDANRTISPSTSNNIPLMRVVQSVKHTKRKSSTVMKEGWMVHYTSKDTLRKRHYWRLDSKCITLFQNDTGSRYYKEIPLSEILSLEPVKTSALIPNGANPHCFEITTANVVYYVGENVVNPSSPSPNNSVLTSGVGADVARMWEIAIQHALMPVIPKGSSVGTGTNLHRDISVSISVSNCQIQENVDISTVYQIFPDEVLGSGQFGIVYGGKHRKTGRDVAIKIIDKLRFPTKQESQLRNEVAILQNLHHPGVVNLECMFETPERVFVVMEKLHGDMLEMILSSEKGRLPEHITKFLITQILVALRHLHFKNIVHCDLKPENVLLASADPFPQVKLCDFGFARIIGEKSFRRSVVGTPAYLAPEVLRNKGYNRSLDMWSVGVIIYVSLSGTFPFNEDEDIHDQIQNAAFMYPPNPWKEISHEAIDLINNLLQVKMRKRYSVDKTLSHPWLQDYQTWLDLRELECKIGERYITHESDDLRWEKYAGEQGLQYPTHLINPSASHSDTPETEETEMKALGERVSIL
PP5 primary: PP5 phosphatase inhibitors, primary screen, biochemical, fluorescence; Serine/threonine-protein phosphatase 5 (Homo sapiens), P53041; purified PP5c, OMFP substrate fluorescence; inhibition, % at 6.7 µM; actives 0.18% (n = 320,000);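 active = inhibition above the campaign's mean inhibition across all tested compounds plus 3 SD, cut at about 9.5% in these data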;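 also: 0% = DMSO only and 100% = 100 µM cantharidin control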
Hsp70 act: Hsp70 transcriptional activators, primary screen, cell-based, HeLa, Hsp70 promoter luciferase, luminescence, 10 µM; actives 0.04% (n = 200,000); HeLa Hsp70 promoter luciferase reporter; scaled: vehicle 0, proteasome-inhibitor control 100%; activation, % at 10 µM;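 active = activation above the mean across all tested compounds plus 3 SD, cutoff set per campaign, cut at about 5.5% in these data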;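 also: 100% = MG132 at 30 µM as the positive control and 0% = DMSO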
Hsp70 act DR: Hsp70 transcriptional activators, dose response, cell-based, HeLa, Hsp70 promoter luciferase, luminescence, triplicate; shares compounds with Hsp70 act; HeLa hsp70.1pr-luc reporter; calls only at 99 µM; actives 10% (n = 70);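 active = over 50% activation at some tested dose; inactive = under 50% activation at every tested dose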
p97 inh conf: p97 ATPase inhibitors, retest, confirmation, biochemical; recombinant p97 ATPase, Kinase-Glo ATP luminescence; inhibition, % at 8 µM; shares compounds with p97 inhibitor; actives 44% (n = 760);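 active = percent inhibition of p97 ATPase above a set limit, the primary screen's mean plus 3 SD, cut at about 15% in these data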;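 also: 0% = DMSO wells and 100% = wells lacking p97 protein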
PP1 confirm: PP1 phosphatase inhibitors, confirmation, biochemical, fluorescence, OMFP substrate, triplicate | purified PP1alpha | AID 2358, 2010 | inhibition, % at 6.7 µM | actives 52% (n = 1,900) | shares compounds with PP1 inh;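 active = mean PP1 inhibition above a set limit taken from the earlier primary screen, cut at about 15% in these data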
PP5 inh counter: PP5 phosphatase inhibition by PP1 hits, confirmation, counter-screen for PP1 inhibitor project, biochemical, fluorescence, triplicate; shares compounds with PP1 inh; purified PP5c, OMFP fluorescence; inhibition, % at 6.7 µM; actives 4% (n = 1,900);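 active = mean PP5 inhibition over triplicate wells above about 9.5% taken from the earlier PP1 screen, limit read from the data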
Numbers without * were called inactive; . = no result given; + = active, no number; ! = a repeat was not active. Only some compounds are listed: those with a hit (about 1.5% of all), similar ones and a draw of the others.

SMILES	PP1 inh	RBBP9 inh	p97 inhibitor	PKD1 inh	PP5 primary	Hsp70 act	p97 inh conf	others
C=C(C)C(=O)Nc1cccc(C2=NOC3(C2)C[C@H](C(N)=O)N(C(=O)CC)C3)c1 (stereo partly specified)	7.5	.	.	.	-2.1	.	.
S=C1NC2=C(CCC/C2=C\c2ccc(Cl)cc2)C(c2ccc(Cl)cc2)N1 (stereo unspecified)	8.5	1.2	18.0*	.	-0.2	.	7.5
CCC12CN3CCN(CC(C3)/C1=N\NC(=O)c1ccc(C(C)(C)C)cc1)C2	0.1	-5.4	21.0*	4.8	0.6	-0.2	4.5
N#Cc1c(N(CCO)CCO)nc(N)c2c(N)nc3c(c12)CC(=O)N3CC1CCCO1 (stereo unspecified)	-4.0	-0.9	26.1*	.	8.2	.	4.1
Cc1[nH]c2ccccc2c1/C=N/Nc1cccc(C(=O)O)c1	-2.1	-3.6	18.5*	.	-1.4	.	19.1*
O=C(NN1CC(C(=O)OCc2ccccc2F)CC1=O)c1ccccc1 (stereo unspecified)	-4.6	.	.	.	-1.4	.	.
Cc1cc(-c2csc(NCc3ccccc3)n2)c(C)n1C	.	2.5	6.6	-10.9	.	0.2	.
O=C(O)c1ccc(NCCC2=CCCCC2)c([N+](=O)[O-])c1	-1.8	-6.1	2.8	2.4	-0.4	-0.1	.
Cc1nn(C)cc1-c1csc(N)n1	2.6	-2.7	-0.9	-2.0	2.8	0.1	.
COc1cc2[nH]c(C(=O)N3CCc4ccccc43)cc2c(OC)c1OC	-0.1	.	.	.	0.8	.	.
CCOC(=O)c1sc(NC(=O)CSc2nccn2C)nc1C	-2.4	.	.	.	-1.4	.	.
CCN(CC)c1ccc(C2Nc3cccc4cccc(c34)N2)cc1	4.9	.	.	.	3.2	.	.
Nc1cccc2cc(-c3ccccc3)oc12	-3.4	.	.	.	2.3	.	.
COc1ccc2ccc3c(c2c1)N=C[C@]1(O3)N(C)c2ccccc2C1(C)C	8.4	-5.6	23.6*	19.5	-0.9	-0.4	2.1
C=CCc1ccccc1OCC(O)CN1CCN(Cc2ccc3c(c2)OCO3)CC1 (stereo unspecified)	2.9	-2.1	15.7*!	-2.8	2.2	-0.5	0.9
O=C(OC1CCOC1=O)C1CCN(S(=O)(=O)c2ccccc2)CC1 (stereo unspecified)	1.4	.	.	.	-3.0	.	.
O=C(OCC(=O)c1c[nH]c2ccccc12)c1ccc([N+](=O)[O-])s1	2.0	0.8	31.2*	-9.6	6.2	-0.1	40.1*
Cc1ccc(C(=O)c2ccccc2C(=O)OCC(=O)Nc2ccc(SC(F)F)cc2)cc1	-1.4	-22.9	0.2	-13.5	-1.7	0.1	.
COc1ccc(-c2cc(=O)n(CCC#N)[nH]2)cc1	-1.6	-6.7	24.9*	-1.3	1.9	-0.4	1.7
O=S(=O)(c1ccc(Cl)cc1)c1snnc1-c1ccccc1	-4.5	8.0	15.8*	-3.3	-0.3	-0.1	13.3
Cc1ccc(C(C[N+](=O)[O-])c2c(-c3ccccc3O)[nH][nH]c2=O)cc1 (stereo unspecified)	3.1	-4.0	-0.5	6.2	0.4	-0.4	.
Cc1cccc(NC(=O)NCc2ccc3c(c2)cc(C)n3C)c1	13.6	-3.7	6.1	5.9	0.6	0.1	.
CCCC1Nc2ccc(C(=O)O)cc2C2C=CCC12 (stereo unspecified)	2.0	7.1	25.8*	10.2	3.0	-0.2	7.7
O=C(CC1CCCC1)Nc1ccc2c(c1)CCC2	0.2	-22.8	46.2*	-3.2	-0.2	0.1	4.1
COC(=O)c1ccc2c(c1)C(C)(C)C(/C=C/c1ccccc1O)=[N+]2C	18.9*	-154.5	4.3	-17.1	4.9	8.4*	.	Hsp70 act DR=+;PP1 confirm=13.1;PP5 inh counter=-3.7
SMILES	PP1 inh	RBBP9 inh	p97 inhibitor	PKD1 inh	PP5 primary	Hsp70 act	p97 inh conf	others
CC(C)Nc1ccc(Nc2ccnc3cc4ccccc4cc23)cc1	9.4	-4.9	28.7*	.	0.5	.	32.7*
CCOC(=O)C1CCN(c2nc(C)cc(C)c2C#N)CC1	1.4	0.2	-3.4	-4.9	0.2	-0.1	.
COc1ccccc1NC(=O)CSc1nnc(NC(=O)C2CCC2)s1	5.2	.	.	.	1.5	.	.
O=C(Nc1ccccc1OC(F)F)c1ccccc1	-0.9	4.0	16.0*	-2.9	2.6	0.0	9.2
O=C(c1ccc(Sc2ccc(F)cc2)c([N+](=O)[O-])c1)N1CCOCC1	1.1	-6.5	3.0	2.7	0.5	0.0	.
O=C(N/N=C/c1coc2ccccc2c1=O)c1cc(O)cc(O)c1	.	-29.6	30.4*	1.0	.	-0.4	32.9*
CC(=O)c1sc(NC(=O)C2CCCN2S(=O)(=O)c2ccccc2F)nc1C (stereo unspecified)	-4.5	.	.	.	0.1	.	.
Nc1cccc2c1C(=O)N(C(=O)/C=C/c1cccc(Br)c1)C2=O	.	6.0	16.9*	.	.	.	18.5*
C[n+]1cccc2c(Br)ccc([O-])c21	1.3	3.7	45.5*	.	7.5	.	9.0
CCOc1ccc(-c2cc(N3C(=O)Nc4ccccc4N3O)n[nH]2)cc1	-0.7	-5.5	16.6*	7.7	0.3	0.1	7.5
COc1cc(C=O)ccc1OS(=O)(=O)c1ccc(NC(C)=O)cc1	-3.4	-9.2	1.3	2.9	0.0	-0.3	.
CCOc1cc(/C=C2\C(=O)N(CCC#N)N=C2C)ccc1OCC(N)=O	-1.9	-11.0	17.2*	0.5	-0.5	-0.1	6.0
COc1ccc(CCN(C)C(=O)c2cc(-c3ccc(C)cc3)nc3ccccc23)cc1OC	-7.6	.	.	.	2.1	.	.
COc1ccc(CNc2ncnc3c2[nH]c2ccccc23)cc1	0.5	1.1	15.8*	.	0.9	.	19.7*
CSc1ccccc1NC(=O)Nc1ccc(F)c(Cl)c1	-2.6	-6.4	24.8*	-6.3	5.8	0.0	4.1
COc1ccc(OC)c(NC(=O)c2nc(-c3ccccc3)oc2C)c1	-3.7	-7.6	3.7	-2.4	-0.7	0.0	.
CCC(=O)N1CCN=C1SCc1c(F)cccc1Cl	-3.1	.	.	.	-0.6	.	.
O=C(Nc1nc(-c2ccccn2)cs1)C1CC1	8.7	-7.9	4.7	-4.6	2.0	0.4	.
Cc1[nH]c2ccccc2c1C(=O)COC(=O)CCS(=O)(=O)c1ccccc1Cl	0.5	-6.9	26.7*	-9.0	2.4	-0.2	30.0*

Assay outcomes deposited in PubChem BioAssay by several laboratories.
